# MrgX1 ag = activates human MrgX1 receptor signaling | MrgX1-HEK293 cells, Fluo-4 calcium fluorescence, agonist mode; stronger effect = higher value | B-score at 10 µM | 310,000 compounds, 0.44% hits;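 active = calcium response B-score plate-corrected fluorescence ratio at least 3 library SD, with starting fluorescence B-score inside 5 SD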
# Target sequence (Q96LB2 whole entry, looked up): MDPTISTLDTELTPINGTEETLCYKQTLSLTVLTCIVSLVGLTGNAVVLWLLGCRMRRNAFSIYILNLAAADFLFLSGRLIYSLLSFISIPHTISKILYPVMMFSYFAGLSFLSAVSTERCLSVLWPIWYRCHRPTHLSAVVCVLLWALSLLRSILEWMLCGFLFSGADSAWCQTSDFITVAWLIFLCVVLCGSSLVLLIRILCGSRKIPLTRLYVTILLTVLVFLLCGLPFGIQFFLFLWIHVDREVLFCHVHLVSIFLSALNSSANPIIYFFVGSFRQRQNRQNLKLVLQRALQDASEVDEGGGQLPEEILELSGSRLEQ
#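 Material: MrgX1-expressing HEK293 cells; input: 15,000 cells per well; doses: test compound given as first of three sequential additions; schedule: overnight plating before 1 h dye loading; technique: Fluo-4 NW calcium-flux fluorescence, kinetic read; evaluation: baseline-normalised fluorescence change ratio, B-scored; control set: plate-wise positive and negative controls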
# RGS4 inh = inhibitors of human RGS4. P49798. HEK293 M3R/RGS4 inducible, Fluo-4 calcium flux; stronger effect = higher value; triggered by carbachol at its EC20. B-score at 10 µM. 310,000 compounds, 0.45% hits. AID 463165;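 active = B-score, a plate-corrected calcium signal, over three deviations above library mean, with baseline fluorescence within five deviations of library mean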;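 note: RGS4 expression induced by doxycycline in cells with stable M3 receptor; B-score is computed from the integrated fluorescence ratio over baseline after carbachol; higher B-score means a larger calcium signal and so more RGS4 inhibition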
# Target sequence (P49798 whole entry, looked up): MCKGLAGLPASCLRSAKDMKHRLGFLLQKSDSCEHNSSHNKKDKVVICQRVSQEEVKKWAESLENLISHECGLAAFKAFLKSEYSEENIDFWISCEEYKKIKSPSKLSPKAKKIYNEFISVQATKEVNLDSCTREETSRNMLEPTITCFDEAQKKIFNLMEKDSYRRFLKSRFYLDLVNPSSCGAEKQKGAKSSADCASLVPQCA
# RGS4 act = potentiators or activators of RGS4; HEK293 M3R/inducible RGS4, carbachol calcium flux Fluo4; stronger effect = lower value; B-score at 10 µM; 310,000 compounds, 0.92% hits; AID 463111;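 active = B-score of the integrated calcium signal more than 4 SD below the library mean, with starting fluorescence not abnormally high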;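 note: negative B-score means reduced calcium response which marks RGS4 activation or potentiation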
#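 System: HEK293 FlpIn-TREx cells, stable M3R, doxycycline-inducible RGS4. Timing: overnight RGS4 induction, 30 min dye load 37 °C, 20 min compound RT. Also added: carbachol, ECmax concentration. Measured by: Fluo4 fluorescence kinetic imaging of calcium. Evaluation: integrated calcium ratio converted to B score.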
# MrgX1 antagonist = blocks BAM8-22 activation of human MrgX1 receptor; B-score at 10 µM; MRGX1-HEK293 calcium flux, Fluo-4, BAM8-22 antagonism; stronger effect = lower value; 310,000 compounds, 1.3% hits;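 active = calcium-response B-score plate-corrected more than 3 library SD below zero, starting fluorescence within 5 deviations, no agonist response on first addition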;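 note: peak minus trough fluorescence over baseline after final BAM8-22 challenge near maximal dose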
# MrgX1 PAM = allosterically activates human MrgX1 receptor signaling. MrgX1-HEK293, Fluo-4 calcium flux, FDSS; stronger effect = higher value. B-score at 10 µM. 310,000 compounds, 0.63% hits;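 active = plate-corrected calcium response at least 3 library SD above typical, normal starting fluorescence, not activating the receptor alone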;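 note: compound read alongside a low EC10 to EC30 dose of BAM8-22 agonist; peak minus trough fluorescence over baseline measured at the second addition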
# Numbers stand for hits; 0 = inactive; - = no result shown. Shown are actives, neighbours in structure and some others; about 3.5% of the full set was active somewhere.
SMILES,MrgX1 ag,RGS4 inh,RGS4 act,MrgX1 antagonist,MrgX1 PAM
Cc1ccc(S(=O)(=O)N2CCC(C(=O)N/N=C/c3cccnc3)CC2)cc1,0,0,0,-5.22,0
CCOC(=O)CC1COc2ccccc2N1C(=O)c1cccc([N+](=O)[O-])c1 (stereo not drawn),0,0,0,0,0
CC(C)c1ccc2c(c1)CCC1C(C)(CN)CCCC21C (stereo not drawn),46,0,0,0,0
O=C(NC1CCCCC1)C(c1ccccn1)N(C(=O)Cc1cccs1)c1ccc(Cl)cc1 (stereo not drawn),36.7,0,0,0,0
COc1ccc(C(=O)/C=C/c2cc(OC)c(O)c(OC)c2)c(F)c1,30,0,0,0,0
O=c1c2ccccc2nc(-c2ccc(Cl)c(Cl)c2)n1O,35,0,0,0,0
COc1ccc(S(=O)(=O)N2CCN(C(=O)c3cc(-c4ccc(Br)cc4)n[nH]3)CC2)cc1OC,0,0,-7,0,0
OC(c1ccccn1)(c1ccccn1)c1ccccn1,0,0,0,0,0
COCCN(CCOC)c1nc(-c2ccc(Cl)cc2)nc2ccccc12,0,0,-7.34,0,0
CCN(CC)S(=O)(=O)c1ccc2c(c1)oc(=O)n2CC(=O)NC1CCCCC1,0,0,0,0,0
COc1ccc(C(=O)c2sc(Nc3ccccc3)nc2N)cc1OC,0,0,0,0,0
COc1ccc(CC(=O)NNS(=O)(=O)c2ccccc2)cc1OC,0,0,0,-8.01,0
O=C(O)CCc1ccc(-c2ccccc2)n1CC(=O)O,0,0,0,0,0
CN(C)S(=O)(=O)c1ccc(NC(=O)CN2CCCc3ccccc32)cc1,0,0,0,0,0
COc1ccc(CCN2CC(C(=O)N(C)C3CCOCC3)CCC2=O)cc1 (stereo not drawn),0,0,0,0,0
CS(=O)(=O)Nc1nc2ccccc2[nH]1,0,0,0,0,0
O=C(CN(Cc1ccc(F)cc1)C(=O)Cn1nnc2ccccc21)NCC1CCCO1 (stereo not drawn),0,0,0,0,16.5
CC(C)CS(=O)(=O)C1=NSC2=NC(=O)/C(=C\c3ccc(OC(=O)c4ccco4)cc3)C(=N)N21,0,0,0,0,14.7
Cc1cc(C(=O)C(C)OC(=O)c2ccc(NC(=O)CC#N)cc2)c(C)n1-c1ccccc1 (stereo not drawn),0,0,0,0,0
O=C(CCN1CCCCC1)c1ccccc1,0,0,0,0,0
Cc1ccccc1-c1nc(CN2CCC(C(=O)NC3CC3)CC2)c(C)o1,0,0,0,0,0
O=C(O)CCC(=O)NNC(=O)c1ccc(Br)cc1,0,0,0,-9.28,0
COc1cc(C(=O)Nc2nnc(C(F)(F)F)s2)c([N+](=O)[O-])cc1OC,0,0,0,-6.42,0
CCCCCOc1ccc(C(=O)CCN2CCOCC2)cc1,0,0,0,0,0
CCN(CC)CCN1c2ccccc2Sc2ccccc21,0,0,-7.1,0,0
SMILES,MrgX1 ag,RGS4 inh,RGS4 act,MrgX1 antagonist,MrgX1 PAM
Cc1ccc2nc(-c3ccccc3)cc(C(=O)N(C)CC(=O)Nc3ccccc3Br)c2c1,0,0,-9.2,0,0
O=C(NCCN1C(=O)S/C(=C\c2ccc(OC(F)F)cc2)C1=O)[C@@H]1CCCN1C(=O)c1cccs1,0,0,0,0,8.2
NS(=O)(=O)c1ccc(CNC(=O)/C=C/c2cccc(Cl)c2)cc1,0,0,0,0,0
Cc1ccc(-n2c(SCC(=O)NNC(=S)Nc3ccccc3)nc3ccccc3c2=O)cc1,0,0,0,0,7.4
COC(=O)C1=NN(C(=O)c2cccc(Br)c2)C(O)(c2ccc(Cl)cc2)C1 (stereo not drawn),35.8,0,0,0,0
CCCOc1ccc(C(=O)NNC(=S)NC(=O)c2cc(-c3ccc(Cl)cc3)nc3ccccc23)cc1,0,0,-9,0,0
Nc1nc(Nc2ccccc2)nc(C(F)(F)F)n1,0,0,0,0,0
CC1(c2ccc(OC(F)F)cc2)NC(=O)N(CC(=O)Nc2ccccc2)C1=O (stereo not drawn),29,0,0,0,0
CCc1ccc(C(C(=O)NCc2ccc(F)cc2)N(C(=O)c2csnn2)C2CC2)cc1 (stereo not drawn),0,0,0,0,0
Cc1ccc(/C=N/NC(=O)Cc2cccn2C)s1,0,0,0,0,6.5
COC(=O)[C@@]12OC[C@]34[C@H]([C@@H](O)[C@@H]1O)[C@@]1(C)C(=O)C(O[C@@H]5OC(CO)[C@@H](O)[C@@H](O)[C@@H]5O)=C[C@@H](C)[C@@H]1C[C@H]3OC(=O)[C@H](OC(=O)/C=C(\C)C(C)(C)OC(C)=O)[C@@H]24 (stereo partly drawn),0,-,-,0,0
O=C(O)/C=C/c1cnn(-c2ccccc2)c1,-,0,0,-,-
CCOc1cc(/C=C2\C(=N)N3N=CSC3=NC2=O)ccc1OS(=O)(=O)c1ccccc1,57,0,0,0,0
Cc1cccc(NC(=O)CNC(=O)C23CC4CC(CC(Cl)(C4)C2)C3)n1,0,0,0,0,0
COc1ccccc1OCC(=O)NC1CC(C)(C)NC(C)(C)C1,0,0,0,0,0
NCC(O)(c1ccc(Cl)cc1)c1ccc(Cl)cc1,37,0,0,0,0
O=C(CSc1nnc(-c2ccccc2)n1Cc1ccccc1)N1CCOCC1,0,0,0,0,0
COc1ccc(OC)c(CN2CCN(C(=O)c3cccc(S(=O)(=O)Nc4ccccc4OC)c3)CC2)c1,0,0,0,0,0
COc1ccc(N(C(=O)c2ccco2)C(C(=O)NC2CCCC2)c2ccc(N3CCOCC3)cc2)c(OC)c1 (stereo not drawn),0,0,0,0,0
Cc1ccc(C#CC[N+]2(CC#Cc3ccc(C)cc3)CCCCC2)cc1,0,0,-7.1,0,0
O=[N+]([O-])c1cccnc1Oc1ccc(F)cc1,0,0,0,0,0
CC(C)OC(=O)c1cc(NC(=S)Nc2ccc([N+](=O)[O-])cc2)cc(C(=O)OC(C)C)c1,0,0,0,-6.7,0
COc1ccc(C2SCCN2C(=S)Nc2cccc(C(F)(F)F)c2)cc1 (stereo not drawn),0,0,0,-5.3,0
Cc1ccc(/C=C2\SC(=S)N(NS(=O)(=O)c3ccc(C)cc3)C2=O)cc1,0,0,-8.2,0,0
CCOc1ccccc1C(=O)Nc1cccc(-c2nnc(-c3ccccc3)o2)c1,0,0,-7.2,0,0
O=C(NCc1ccccc1Cl)C1CCCN(S(=O)(=O)c2cccc3nonc23)C1 (stereo not drawn),0,0,0,0,0
O=C(Cc1ccc(-n2c(=O)[nH]c3ccsc3c2=O)cc1)N1CCN(c2ccc(Cl)cc2)CC1,0,0,0,0,0
COc1ccc(/C=C2\SC(N3CCc4ccccc4C3)=NC2=O)cc1,0,0,0,-4.7,0
O=C(NCCC(=O)N1CCC2(CC1)NCCc1[nH]cnc12)c1cccc(Br)c1,0,0,0,0,0

# Screens from PubChem.
